# PGC1a acetyl inh: PGC1a acetylation modulation, inhibitor mode; U2OS PGC1a acetylation, AlphaScreen anti-acetyl-lysine; with virally co-expressed GCN5 acetyltransferase; inhibition, % at 15.6 µM; 350,000 compounds, 0.17% hits;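 active = every replicate shows inhibition of at least 40%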;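 also: 0% = neutral control wells and 100% = positive control wells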
# DENV2 CPE: protects cells from dengue virus 2 cytopathic effect | AID 651640 | 350,000 compounds, 1.7% hits | DENV2-infected cells, cytopathic effect rescue, plate reader | CPE inhibition, % at 9.99 µM; in the data active = CPE inhibition above about 20%, passing the limit was not always enough; tested in BHK-21 cells;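 also: 0% = median of neutral control wells and 100% = median of positive control wells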
# FN deposition inh: fibronectin deposition inhibition. 350,000 compounds, 0.086% hits. inhibition, % at 12.6 µM. AH1F fibroblasts, Alexa488-fibronectin deposition fluorescence, overnight;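 active = mean inhibition across replicates of 30% or more, regardless of how many single replicates reach that level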;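 also: positive control wells lacked labelled fibronectin entirely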
#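 test system = AH1F fibroblasts assembling fluorescent fibronectin matrix | quantity = 10000 AH1F cells per well | buffer or medium = DMEM plus 2% serum, read in PBS | doses = single dose, pinned | incubation = 1 h cell attachment, overnight exposure to compound and label | detection = fluorescence at 485 nm excitation, 525 nm emission | read-out basis = inhibition from reduced deposited-fibronectin fluorescence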
# Cneo AK release: causes C. neoformans cell lysis. adenylate kinase release luminescence, 4 h; normalised: neutral wells 0, clomiphene wells 100. lysis activity, % at 15 µM. 360,000 compounds, 0.2% hits. AID 651654;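 active = mean lysis activity across replicates of at least 80%, whatever share of replicates individually reach that level; inactive = mean lysis activity below 80%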
#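 Assay system: C. neoformans cells. Amount: yeast cell density of 5 × 10^6 cells/mL. Technique: AK luminescence. Buffer or medium: YPD. Times: static 4 h at 37 °C with compound, 1 h detection. Dosing: single-point compound dose. Read-out: lysis from increased AK signal.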
# F508del corr: correctors of CFTR F508del function in bronchial epithelial cells | CFBE cells, YFP halide quenching; stimulated with forskolin plus potentiator P3; % fluorescence drop versus neutral controls | activity (quench increase), % at 7.58 µM | 350,000 compounds, 0.36% hits;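 active = mean added fluorescence quench of at least 8% versus neutral control, with both replicates also reaching 8%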;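 also: cells transiently co-express mutant CFTR-F508del with the halide-sensitive YFP; corrector assay measuring rescue of mutant channel to the surface after 24 h compound exposure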
# XiGFP reactiv: activators of X-chromosome reactivation in mouse fibroblasts; XiGFP mouse fibroblasts, % GFP-positive cells imaging, 3 d; cells co-treated with 5-aza-dC sensitizer; scaled so ellipticine positive control = 100%; 360,000 compounds, 0.055% hits; activation, % at 7.58 µM; AID 743238;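 active = mean normalized replicate activation at least 10% and every replicate at or above 10%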;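 also: 0% = median of on-plate neutral control wells and 100% = ellipticine 6 µM median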
#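 System: 68-5-11 XiGFP fibroblast line; Timing: 3 days compound exposure; Compound dosing: one concentration, pinned; Benchmarks: positive control ellipticine, 6 µM final; Buffer or medium: DMEM containing 5-aza-dC.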
# * marks the source's active call; other numbers are inactive results; ? = inconclusive; / = no result shown; + = active, no number. Rows were chosen to be rich in hits. Some 1.9% of all compounds tested hit in one or more screens of this group.
SMILES,PGC1a acetyl inh,DENV2 CPE,FN deposition inh,Cneo AK release,F508del corr,XiGFP reactiv
CCS(=O)(=O)Nc1ccc2c(c1)C(=O)N(C)[C@H]1CC[C@H](CC(=O)NC3CCCCC3)O[C@H]1CO2,15,12,5,46,0,0
CC(=O)Nc1ccc(NC(=O)c2nc(S(=O)(=O)Cc3ccccc3)ncc2Cl)cc1,/,-3,51*,0,-6,4
CO[C@@H]1CN(C)C(=O)c2cc(NC(=O)NC(C)C)ccc2OC[C@@H](C)N(Cc2cncnc2)C[C@@H]1C,8,/,-4,-3,-1,0
COc1ccccc1S(=O)(=O)N[C@H]1C=C[C@H](CC(=O)NCc2cccc(F)c2)O[C@H]1CO,-1,28*,-6,3,2,0
COc1cccc(C#Cc2cnc3c(c2)C(=O)N([C@H](C)CO)C[C@@H](C)[C@H](CN(C)C(=O)C2CCC2)O3)c1,7,20*,/,1,1,0
Cc1ccc(S(=O)(=O)N(C)C[C@@H]2Oc3ccc(NC(=O)Nc4ccccc4)cc3C(=O)N([C@@H](C)CO)C[C@@H]2C)cc1,-4,-13,/,5,-2,0
C[C@@H]1CN(C)C(=O)Cc2cc([N+](=O)[O-])ccc2O[C@H]1CN(C)C(=O)OC(C)(C)C,/,/,-22,/,/,0
COc1ccc(-c2oc3ncnc(NCCCN4CCOCC4)c3c2-c2ccc(OC)cc2)cc1,3,/,+,-1,/,/
COc1ccc(C#Cc2ccc([C@H]3[C@H]4CN(Cc5ccccc5F)CCCCN4[C@H]3CO)cc2)cc1,-20,-33,/,2,-2,0
Cc1noc(C)c1S(=O)(=O)Nc1ccc2c(c1)C(=O)N([C@@H](C)CO)C[C@H](C)[C@@H](CN(C)S(=O)(=O)c1ccccc1)OCCCC[C@H](C)O2,2,-14,0,5,-1,0
COc1ccc(NC(=O)Nc2ccc3c(c2)C(=O)N([C@@H](C)CO)C[C@H](C)[C@H](CN(C)C(=O)Cc2ccccc2)OCCCC[C@@H](C)O3)cc1,12,0,/,1,0,0
CN(C)CC(=O)Nc1ccc2c(c1)[C@@H]1C[C@@H](CC(=O)NCc3ccncc3)O[C@H](CO)[C@@H]1O2,-1,2,-2,-1,4,0
O=C(C1CC1)N1CC[C@H]2[C@H](CO)Nc3ccc(Br)cc3[C@H]21,1,27*,-1,3,4,0
CCC(=O)N1CC2(C1)[C@@H](c1ccc(-c3ccccc3C)cc1)[C@@H](CO)N2C(=O)CC,/,37*,-1,/,1,0
C[C@@H]1CN([C@@H](C)CO)C(=O)c2cc(NS(=O)(=O)c3ccc(F)cc3)ccc2O[C@@H](C)CCCCO[C@H]1CN(C)S(=O)(=O)c1ccc(F)cc1,-8,-8,-13,101*,0,0
Cc1sc2ncnc(SCC(=O)N3CCC(c4noc5ccc(F)cc45)CC3)c2c1C,1,/,-10,-1,/,/
COc1cc2c3nnc(-c4ccc(F)cc4)c-3cn(Cc3ccc(C)cc3)c2cc1OC,-3,7,-3,-1,-16,98*
C[C@@H]1CN([C@H](C)CO)C(=O)c2cccc(NC(=O)c3nc4ccccc4s3)c2O[C@@H]1CN(C)C(=O)NC1CCCCC1,2,10,12,0,-1,0
O=C(NC(=S)Nc1cccc2cc(O)ccc12)c1ccco1,2,44*,1,-6,1,0
CCCN1C[C@@H](C)[C@@H](OC)CN(C)C(=O)c2cc(NS(=O)(=O)c3ccccc3)ccc2OC[C@H]1C,2,-3,-11,-3,-2,0
NC1(C(=O)O)CC1,3,?,3,-1,17*,0
N#Cc1ccc(C23CC4(C2)[C@H](CN(Cc2ccc(C(F)(F)F)cc2)[C@@H]4c2ccccc2)C3c2ccccc2)cc1 (some centres not stated),/,15,-14,135*,0,0
C[C@@H]1CCCCO[C@@H](CN(C)C(=O)c2ccncc2)[C@@H](C)CN([C@H](C)CO)C(=O)c2cc(NC(=O)NC3CCCCC3)ccc2O1,-1,27*,/,1,-3,-1

# Compound activity (PubChem BioAssay)
